Results on one molecule are retold here after PMC5148661 (ACS infectious diseases, 2016).

Read-outs that look alike come from different tables or passages of the source.

In general, EC50 refers to the concentration giving half of the maximal effect. A word on the IC50: it is the midpoint of a concentration-inhibition curve. One may read the half-life as how long it takes for the measured level to halve. What is called inhibition is the change of the read-out against control, counted positive when it falls. What is called Tmax is the time at which the peak concentration occurs. Usually bioavailability stands for dose-corrected exposure relative to a reference, in per cent.

The subject of data set [1] is P. cynomolgi large and small forms. As to the kind of experiment: P. cynomolgi liver stage assay in primary rhesus monkey hepatocytes. It is filed as cell-based. The following applies: concentrations at or below 10 μM; human serum-based media.
Data set [2] has as its system P. falciparum Dd2 isolates selected for resistance to DSM265. As to the kind of experiment: activity on DSM265-selected resistant lines. The format is cell-based. Conditions: G181C PfDHODH mutant line and 3-fold DHODH gene amplification line.
Data set [3] is described as follows: cytotoxicity against a human cell line. The format is cell-based. The following applies: human, HepG2 cells.
The subject of the next data set is Human HepG2 cells. The experiment in a line: cytotoxicity against a human cell line. It is filed as cell-based.
The next data set addresses Na_V1.5 channel (Homo sapiens, UniProt Q14524). The experiment in a line: Na_V1.5 channel assay. It is filed as cell-based. A digest of the protocol: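 Channel activity measured by IonWorks automated patch-clamp electrophysiology at a contract lab.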
Data set [4] has as its system P. falciparum 3D7A parasites. As to the kind of experiment: in vitro kill rate. The following applies: for EC50: Plasmodium falciparum, 3D7, 48 h. The format is cell-based.
The test system of the next data set is P. vivax field isolates. The experiment in a line: ex vivo 48 h schizont maturation assay. It is filed as cell-based. In a few lines:
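Field isolates came from patients at malaria clinics in Timika, Papua, Indonesia, and were tested in a 48 h schizont maturation assay adapted from the WHO microtest at 2% hematocrit. P. falciparum was run in RPMI 1640 with 10% AB+ human serum. P. vivax was run in McCoy's 5A with 20% AB+ human serum.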

Another data set addresses P. cynomolgi DHODH (Plasmodium cynomolgi, UniProt K6UE05). As to the kind of experiment: DHODH inhibition, DCIP-based assay. It is filed as biochemical.
The nature of data set [5]: human pharmacokinetic and dose predictions. In a few lines:
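Human PK was predicted by PBPK modelling from human liver microsome clearance. Allometric scaling of unbound clearance after IV dosing in mouse, rat and dog served as a comparison. Half-life was derived from predicted clearance and Vss. A plasma profile was simulated for a single 200 mg oral dose in the fasted state.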

A further data set addresses Mouse DHODH (Mus musculus, UniProt O35435). The experiment in a line: DHODH inhibition, DCIP-based assay. It is filed as biochemical.
Data set [6] concerns set of 100 human channels and enzymes. The experiment in a line: CEREP diversity panel. Conditions: 10 μM ([…]).
The target of another data set is CYP2D6 (Homo sapiens, UniProt P10635). The experiment in a line: reversible cytochrome P450 inhibition. The format is in vitro ADME. A digest of the protocol: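 Reversible inhibition of human CYP isoforms tested with isoform-specific probe substrates. Time-dependent (mechanism-based) inhibition was also assessed.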
For another data set, the target named is Minipig DHODH (Sus scrofa, UniProt F1S3B0). As to the kind of experiment: DHODH inhibition, DCIP-based assay. The format is biochemical.
Data set [7] is described as follows: pharmacokinetics after IV and oral dosing. The format is in vivo, mice. In a few lines: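 Single IV and oral doses were given. Mice and rats received about 2 mg/kg IV and 5–50 mg/kg orally, with blood sampled over 30–48 h from 2 mice per time point or 2 rats. Dogs received 1 mg/kg by each route (n=3). Plasma was separated by centrifugation and assayed by LC/MS, and parameters were derived non-compartmentally.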

Chain of Mouse DHODH (O35435 whole entry): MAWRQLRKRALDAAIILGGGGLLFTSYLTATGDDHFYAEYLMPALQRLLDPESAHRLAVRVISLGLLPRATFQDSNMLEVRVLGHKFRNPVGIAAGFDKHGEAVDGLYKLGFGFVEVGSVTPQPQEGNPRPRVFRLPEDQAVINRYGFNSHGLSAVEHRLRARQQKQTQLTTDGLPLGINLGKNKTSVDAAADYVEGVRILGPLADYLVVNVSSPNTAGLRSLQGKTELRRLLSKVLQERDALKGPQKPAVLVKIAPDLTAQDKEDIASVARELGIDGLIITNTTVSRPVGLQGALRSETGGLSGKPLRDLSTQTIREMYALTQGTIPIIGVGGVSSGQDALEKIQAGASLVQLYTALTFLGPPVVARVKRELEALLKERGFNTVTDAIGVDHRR
Chain of Minipig DHODH (F1S3B0 1-395): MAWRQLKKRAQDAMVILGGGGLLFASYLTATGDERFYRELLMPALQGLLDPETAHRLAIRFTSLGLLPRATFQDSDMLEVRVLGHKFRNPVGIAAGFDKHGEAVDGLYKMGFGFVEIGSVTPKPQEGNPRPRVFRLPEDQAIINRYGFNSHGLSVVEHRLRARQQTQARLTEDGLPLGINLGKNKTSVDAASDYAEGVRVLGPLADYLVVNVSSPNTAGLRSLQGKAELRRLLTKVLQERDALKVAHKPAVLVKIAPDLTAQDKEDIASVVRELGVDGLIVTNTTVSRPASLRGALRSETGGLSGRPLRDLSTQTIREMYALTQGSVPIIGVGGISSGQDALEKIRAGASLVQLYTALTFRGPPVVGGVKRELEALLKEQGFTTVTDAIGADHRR
Chain of Na_V1.5 channel (Q14524 whole entry): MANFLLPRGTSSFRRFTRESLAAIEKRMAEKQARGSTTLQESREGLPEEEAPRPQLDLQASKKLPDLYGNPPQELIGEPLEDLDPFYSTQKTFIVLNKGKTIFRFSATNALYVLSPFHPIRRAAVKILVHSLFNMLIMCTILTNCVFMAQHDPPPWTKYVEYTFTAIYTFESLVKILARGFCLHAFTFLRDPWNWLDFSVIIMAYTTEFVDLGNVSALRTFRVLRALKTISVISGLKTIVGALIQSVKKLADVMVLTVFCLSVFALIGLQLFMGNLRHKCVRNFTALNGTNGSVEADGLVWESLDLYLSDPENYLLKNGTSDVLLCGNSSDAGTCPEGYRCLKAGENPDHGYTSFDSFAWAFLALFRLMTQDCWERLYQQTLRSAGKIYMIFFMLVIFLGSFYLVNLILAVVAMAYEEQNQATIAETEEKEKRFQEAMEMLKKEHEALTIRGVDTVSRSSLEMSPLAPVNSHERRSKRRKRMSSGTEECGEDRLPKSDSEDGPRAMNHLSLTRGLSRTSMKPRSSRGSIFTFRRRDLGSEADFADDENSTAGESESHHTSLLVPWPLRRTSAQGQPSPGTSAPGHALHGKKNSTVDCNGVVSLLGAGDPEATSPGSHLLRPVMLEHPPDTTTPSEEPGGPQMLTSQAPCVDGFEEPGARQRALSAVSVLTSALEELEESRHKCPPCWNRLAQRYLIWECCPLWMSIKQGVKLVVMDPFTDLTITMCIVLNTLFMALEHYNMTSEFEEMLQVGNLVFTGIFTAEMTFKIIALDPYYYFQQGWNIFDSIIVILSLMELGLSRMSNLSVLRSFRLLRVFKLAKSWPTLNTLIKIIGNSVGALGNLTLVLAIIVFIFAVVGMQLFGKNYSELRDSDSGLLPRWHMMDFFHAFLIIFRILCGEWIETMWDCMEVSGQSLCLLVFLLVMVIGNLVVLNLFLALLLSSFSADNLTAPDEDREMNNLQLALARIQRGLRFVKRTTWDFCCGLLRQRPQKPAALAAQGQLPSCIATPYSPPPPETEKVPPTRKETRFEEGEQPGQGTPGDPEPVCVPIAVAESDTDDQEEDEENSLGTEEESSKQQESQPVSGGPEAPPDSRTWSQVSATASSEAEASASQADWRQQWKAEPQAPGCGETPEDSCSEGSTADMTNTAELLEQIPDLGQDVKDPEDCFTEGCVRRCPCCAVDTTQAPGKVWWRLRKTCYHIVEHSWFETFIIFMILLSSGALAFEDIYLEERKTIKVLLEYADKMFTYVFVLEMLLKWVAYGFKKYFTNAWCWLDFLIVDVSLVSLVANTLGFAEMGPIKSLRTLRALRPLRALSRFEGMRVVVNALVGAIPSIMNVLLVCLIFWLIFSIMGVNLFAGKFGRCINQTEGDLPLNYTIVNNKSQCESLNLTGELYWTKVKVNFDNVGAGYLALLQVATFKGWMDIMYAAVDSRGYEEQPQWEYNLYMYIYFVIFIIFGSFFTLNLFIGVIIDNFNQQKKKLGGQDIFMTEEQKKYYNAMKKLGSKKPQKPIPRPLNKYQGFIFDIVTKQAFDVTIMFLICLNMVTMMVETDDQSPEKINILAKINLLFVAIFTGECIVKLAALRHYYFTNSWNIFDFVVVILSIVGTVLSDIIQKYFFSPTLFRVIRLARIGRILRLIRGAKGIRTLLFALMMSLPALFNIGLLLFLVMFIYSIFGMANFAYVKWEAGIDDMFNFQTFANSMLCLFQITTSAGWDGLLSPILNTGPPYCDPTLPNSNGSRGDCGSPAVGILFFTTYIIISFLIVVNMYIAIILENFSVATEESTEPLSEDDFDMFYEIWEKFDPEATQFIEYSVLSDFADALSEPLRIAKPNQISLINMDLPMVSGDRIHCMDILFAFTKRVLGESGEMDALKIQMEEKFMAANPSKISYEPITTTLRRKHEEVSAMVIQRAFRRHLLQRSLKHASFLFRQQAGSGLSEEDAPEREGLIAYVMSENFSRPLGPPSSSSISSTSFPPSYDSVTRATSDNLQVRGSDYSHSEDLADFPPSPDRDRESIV
Chain of P. cynomolgi DHODH (K6UE05 1-385): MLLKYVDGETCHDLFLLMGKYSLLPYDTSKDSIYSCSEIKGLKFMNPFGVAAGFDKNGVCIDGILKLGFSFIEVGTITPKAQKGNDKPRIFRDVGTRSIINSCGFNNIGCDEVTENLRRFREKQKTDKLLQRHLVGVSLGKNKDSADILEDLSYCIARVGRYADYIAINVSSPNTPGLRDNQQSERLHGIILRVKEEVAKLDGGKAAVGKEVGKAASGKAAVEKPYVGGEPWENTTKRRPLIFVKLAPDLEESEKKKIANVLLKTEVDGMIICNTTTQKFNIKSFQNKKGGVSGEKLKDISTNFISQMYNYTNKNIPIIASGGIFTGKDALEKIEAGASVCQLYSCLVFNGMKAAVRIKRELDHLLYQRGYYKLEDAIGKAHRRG
Chain of CYP2D6 (P10635 whole entry, canonical isoform): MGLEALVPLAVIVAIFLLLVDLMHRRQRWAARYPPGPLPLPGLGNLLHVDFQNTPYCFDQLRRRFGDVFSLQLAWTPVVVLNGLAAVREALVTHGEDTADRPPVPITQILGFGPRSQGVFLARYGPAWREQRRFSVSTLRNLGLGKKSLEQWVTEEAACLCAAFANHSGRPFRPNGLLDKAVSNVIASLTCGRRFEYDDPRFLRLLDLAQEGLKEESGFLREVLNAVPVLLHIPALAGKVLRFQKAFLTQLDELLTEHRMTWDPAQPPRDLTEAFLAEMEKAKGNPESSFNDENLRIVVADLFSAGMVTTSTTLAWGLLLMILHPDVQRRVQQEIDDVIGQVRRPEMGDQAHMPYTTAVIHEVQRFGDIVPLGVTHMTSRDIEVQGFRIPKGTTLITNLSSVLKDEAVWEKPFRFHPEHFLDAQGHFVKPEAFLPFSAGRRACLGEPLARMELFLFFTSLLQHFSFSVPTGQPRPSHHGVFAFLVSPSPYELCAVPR

In the case of `Cc1cc(Nc2ccc(C(F)(F)F)nc2)n2nc(C(C)(F)F)nc2n1` [DSM421, 2-(1,1-Difluoroethyl)-5-methyl-N-(6-(trifluoromethyl)pyridin-3-yl)-[1,2,4]triazolo[1,5-a]pyrimidin-7-amine], the “radical cure activity, liver stage” value in data set [1] was “did not show radical cure activity”. The “cross resistance on DSM265-resistant Dd2 lines” value in data set [2] is “shares cross resistance with DSM265”. Moreover, the EC50 is > 50 µM in [3]; 0.043 µM in data set [4] (read-out: EC50, 48 h growth assay (PRR)); 0.022 µM in data set [4] (read-out: unbound EC50). For the same molecule, the “selectivity window HepG2 over activity against P. falciparum” value with Human HepG2 cells is reported as 600-5000 fold. Also, the “activity on Na_V1.5 channel” value at Na_V1.5 channel is given as “no activity”. For the same molecule, the “lag time before killing began” value in data set [4] (10xEC50) turned out to be 48 h. Further, the “sensitivity of P. vivax versus P. falciparum field isolates” value in the data set with P. vivax field isolates is reported as “equivalent activity towards both species”. The results for the IC50 against P. cynomolgi DHODH, at Mouse DHODH and at Minipig DHODH were 0.012 µM, 18 µM and > 100 µM, respectively. Moreover, the “predicted unbound human clearance” value in [5] (allometric scaling of mice, rats and dogs IV unbound clearance) is 0.132 L/h/kg. Also, the estimated human half-life in [5] (human) is listed as ~ 78 h. For the same molecule, the half-life in [5] (human, plasma, estimated human half-life) was 78 h; in [7] (mouse, plasma) it was ~2 h. Also, the “fold reduction of inhibitory activity in comparison to DSM265” value at Mouse DHODH (rodent (mouse) enzyme) is reported as 10 fold. Also, the “inhibition in CEREP diversity panel” value in data set [6] was “no significant inhibition”. In addition, the inhibition at 20 µM against CYP2D6 turned out to be 45%. Also, the “fold increase of plasma AUC” value in data set [7] (mice, oral, for a 9-fold increase in dose) was found to be 13 fold. The Vd in [7] (mouse, plasma, iv, 2 mg/kg) amounted to 0.9 L/kg. In [7] (mouse, plasma, iv, 2 mg/kg), this molecule gave a clearance of 0.306 L/h/kg. Also, the Tmax in data set [7] (mouse, plasma, po) was in the range of 1 to 2 h. Also, the bioavailability in data set [7] (mouse, plasma, po) was > 100%.
